Shown is part of a subset that was picked to be rich in hits.
CHOP inhibitor: blocks CHOP induction under ER stress | CHO-K1 CHOP-promoter luciferase, tunicamycin-induced, 15-18 h | inhibition, % at 10 µM | 3.8% of 220,000 active | AID 2732;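 active = compounds that reduced the stress-induced luciferase reporter signal by more than about 70% of percent inhibition, limit read from the data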
CHOP UPR activ: activators of apoptotic arm of unfolded protein response (CHOP). CHO-CHOP luciferase reporter, UPR activation, luminescence; percent of tunicamycin response over DMSO baseline. AID 449763. 0.34% of 330,000 active. activation, % at 10 µM;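 active = at 10 µM dose, activation of 40% or more, normalized to positive control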
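Test system: CHO CHOP reporter cells. Input: 500 CHO-CHOP cells per well. Medium: F12 with 10% FBS. Technique: luciferase luminescence. Measure: percent activation relative to tunicamycin control. Dosing: 10 µM compound, 0.5% DMSO. Timing: 16-18 h cell attachment, then 6 h compound exposure, 37 °C.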
hiPSC survival: enhancers of human iPSC single-cell survival; hiPSC single-cell survival, ATPlite luminescence; 100% = ROCK inhibitor wells, 0% = DMSO; survival enhancement, % at 20 µM; 0.044% of 360,000 active; AID 602274; in the data active = survival enhancement above about 18%;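 also: cells exposed to compounds for 16 hours before the ATP read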
Cardio protect: protects H9c2 cardiomyocytes from peroxide injury; H2O2 injury protection, ATPLite, 2 h; protection from H2O2 cell death, % at 20 µM; 0.63% of 360,000 active; AID 588492;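 active = compounds giving at least 50% protection of heart cells from peroxide-induced death in the single-dose screen, raw or plate-pattern-corrected value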
UPR XBP1 act: adaptive UPR (XBP1) activation; AID 463104; 0.33% of 330,000 active; CHO-XBP1 luciferase reporter, IRE1-XBP1 UPR activation, luminescence; percent of tunicamycin response, DMSO as zero; activation, % at 20 µM;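 active = versus positive control, 20 µM dose yields 30% or more activation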
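Material – CHO cell line with stable XBP1 luciferase reporter · Buffer or medium – F12 plus 10% FBS · Compound – single point, 20 µM final compound, 1% DMSO · Schedule – 16-18 h cell attachment at 37 °C, then 6 h compound exposure · Signal – Steady-Glo luminescence read · Benchmarks – high control tunicamycin 10 µg/mL final, low control DMSO vehicle only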
CHOP inh conf: confirmation of CHOP induction inhibitors. shares compounds with CHOP inhibitor. CHO-CHOP promoter luciferase reporter, tunicamycin-induced, luminescence. inhibition, % at 10 µM. 45% of 2,100 active;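 active = mean of three repeat readings of reporter signal inhibition above a set limit, cut at about 70% in these data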
Numbers stand for hits; 0 = inactive; - = no result shown.

SMILES	CHOP inhibitor	CHOP UPR activ	hiPSC survival	Cardio protect	UPR XBP1 act	CHOP inh conf
CCOC(=O)[C@]12CCC=C1N(Cc1cccc3ccccc13)C(=O)[C@H](CC(=O)NCc1ccc(OC)c(OC)c1)C2	-	-	0	-	-	-
COc1cccc(CNC(=O)[C@@H]2CCCN2C(=O)[C@H]2CCCCN2C(=O)c2cccc(OC)c2)c1	-	-	0	-	-	-
CCN(CC(=O)Nc1ccc(C#N)cc1)CC(=O)Nc1ccc2c(c1)OCCO2	-	-	0	0	-	-
COc1cc(C(=O)Nc2cccc(-c3nc4cc(C)cc(C)c4o3)c2)cc(OC)c1OC	76	-	0	0	-	-
COc1cc(NC(=O)C2CC(c3ccccc3O)=NO2)cc(OC)c1OC (stereo not given)	-	-	0	0	-	-
COc1cccc(/C=N\NC(=O)c2ccc(Cn3cc(Br)c([N+](=O)[O-])n3)o2)c1O	97	0	0	0	0	0
O=C(Nc1ccc(F)cc1)Nc1ccc(N2CCCC2)c(S(=O)(=O)Nc2ccccc2Cl)c1	97	0	0	0	0	91
CCOc1cc(/C=C\[N+](=O)[O-])ccc1OCC(=O)Nc1ccccc1C	108	0	0	0	0	136
Cc1nc(N)sc1-c1csc(Nc2ncccn2)n1	103	-	0	0	-	0
CCCCNc1ccc(C(CC(N)=O)NC(=O)Cc2cccc3ccccc23)cc1[N+](=O)[O-] (stereo not given)	104	0	0	0	0	0
O=C(CCC(=O)NNc1nc2ccccc2c2nc(-c3ccccc3)nn12)NCCCN1CCOCC1	0	0	0	0	0	-
Cc1cc(C)nc(-n2cc(C(=O)c3cc(F)ccc3O)cn2)n1	97	0	0	0	0	0
O=C(CNC(=O)C1COc2ccccc2O1)N/N=C/c1ccc(O)cc1O (stereo not given)	0	0	0	62.9	0	-
CCN(C)C1CN(Cc2cn(Cc3ccc(C(F)(F)F)cc3)nn2)S(=O)(=O)C1 (stereo not given)	-	-	0	-	-	-
CC(C)Nc1ncnc2c1ncn2[C@H]1CN(Cc2cccs2)C[C@@H](CO)O1	-	-	0	0	-	-
CC(=O)Nc1cc(-c2ccc(C(=O)NC3CC3)cc2)cn2c(-c3cccc(C(C)=O)c3)cnc12	-	-	0	50.4	-	-
CCCNC(=O)C1(C)CCCN(Cc2ccccc2F)C1 (stereo not given)	-	-	0	0	-	-
Cc1cccc(-n2ncc3c(N4CCC(C)CC4)ncnc32)c1	73.2	0	0	0	0	-
COc1ccc(-c2cn(Cc3ccc4c(c3)C(=O)c3ccccc3C4=O)nn2)cc1	-	0	0	0	0	-
Nn1cnc2c(ncn2C2OC(CO)C(O)C2O)c1=O (stereo not given)	-	-	0	0	-	-
CNc1nc(-c2ccccc2)[n+](-c2ccc(C)cc2)s1	97	-	0	0	-	0
Clc1ccc(-c2csc(N/N=C/c3cccnc3)n2)c(Cl)c1	98	0	0	0	0	87
O=C(Cn1ncc2c(=O)oc3ccccc3c21)Nc1nc2ccccc2s1	88	-	-	-	-	-
c1cncc(-c2nc(NCc3ccc4c(c3)OCO4)c3ccccc3n2)c1	0	0	0	0	0	-
COc1cc(OC)c(NS(=O)(=O)c2cc(C(=O)NCCCN3CCOCC3)ccc2C)cc1Cl	-	-	0	0	-	-
SMILES	CHOP inhibitor	CHOP UPR activ	hiPSC survival	Cardio protect	UPR XBP1 act	CHOP inh conf
CC1(C(=O)NS(=O)(=O)c2ccc(C#N)cc2)CCN1C(=O)C1CCCCC1 (stereo not given)	-	-	0	0	-	-
CC(C)Oc1ccc(CN2CCC2(C)C(=O)Nc2cnc3ccccc3c2)cc1 (stereo not given)	-	-	0	0	-	-
CC(=O)c1c(C)[nH]c(C(=O)OCC(=O)N2CCN(c3ccccc3)CC2)c1C	-	-	0	0	-	-
COc1ccc(C2CC(c3c(-c4ccccc4)c4cc(Cl)ccc4[nH]c3=O)=NN2S(C)(=O)=O)cc1OC (stereo not given)	108	0	0	0	0	125
O=C(CSc1nnc2ccccn12)Nc1ccccc1[N+](=O)[O-]	-	-	0	0	-	-
NC(=O)CC(NC(=O)Cc1ccc(Br)cc1)c1ccc(N2CCN(c3ccccc3)CC2)c([N+](=O)[O-])c1 (stereo not given)	103	0	0	0	0	0
CCOC(=O)CN1C(c2ccc(O)cc2)Nc2ccc(Br)cc2C1c1ccccc1 (stereo not given)	108	0	0	0	0	119
CSc1ccccc1C(=O)OCC(=O)NC1CC1	-	-	0	0	-	-
COc1cc(C(=O)Nc2ccc(-c3nc4cc(C)ccc4o3)c(O)c2)cc(OC)c1OC	0	0	0	0	0	-
C[C@H]1CN([C@@H](C)CO)C(=O)c2cc(C#CC3(O)CCCC3)cnc2O[C@H]1CN(C)C(=O)C1CC1	-	-	0	0	-	-
Cc1c(C(=O)N/N=C/c2ccc(Cl)cc2)[nH]c2ccc(Cl)cc12	98	0	0	0	0	0
CCOC(=O)c1sc2ccccc2c1OC(=O)c1ccccc1OC	0	0	0	0	0	-
CC(C)CC1(C)NC(=O)N(CC(=O)Nc2ccccc2Br)C1=O (stereo not given)	-	0	0	0	0	-
CC(C)(C)c1ccc(CC(=O)N2CCC2(C)C(=O)NCc2cccs2)cc1 (stereo not given)	-	-	0	0	-	-
COc1ccc(NS(=O)(=O)c2cc(NC(=O)c3cc(=O)c4ccccc4o3)ccc2OC)cc1	0	0	0	0	0	-
O=c1c(Cl)c(N/N=C/c2ccc(Cl)cc2)cnn1-c1ccccc1	102	0	0	0	0	0
CC1=CC(C)(C)N2C(=O)C3(SCC(=O)N3c3ccc(F)cc3)c3cc(C)cc1c32 (stereo not given)	108	0	0	0	0	112
COc1cc2c(cc1NC(=O)CSc1nc3ccc(C)cc3[nH]1)oc1ccccc12	77	0	-	-	0	-
N#Cc1cc(Sc2ccccn2)c(Sc2ccccn2)cc1C#N	0	0	0	0	0	-
Cc1oc2ccc(NS(=O)(=O)c3ccc(C(C)(C)C)cc3)cc2c1C(=O)Nc1ccccc1	107	0	0	0	0	0
COc1cccc(NC(=O)COC(=O)C2CCCCC2)c1	-	0	0	0	0	-
COc1ccc(-c2c3c(nc4sc5c(=O)[nH]c(C)nc5c24)CCC3)cc1	113	0	0	0	0	0
O=C1C(=C2SCCCS2)CC/C1=C\c1ccc(F)cc1	108	0	0	0	0	115
C=CCN1C(=O)/C(=C2/Sc3ccc(OC)cc3N2C)SC1=NCc1ccccc1	0	0	0	0	0	-
CN(CCc1ccccc1)C(=O)c1[nH]c(C(F)(F)F)nc1-c1ccccc1	-	-	0	0	-	-
SMILES	CHOP inhibitor	CHOP UPR activ	hiPSC survival	Cardio protect	UPR XBP1 act	CHOP inh conf
Cc1ccccc1C(=O)Nc1ccc(O)c2c(=O)cc(-c3ccccc3Cl)oc12	0	0	0	0	0	-
COc1ccc(-c2cnnc(N/N=C/c3ccc(O)c(O)c3)n2)cc1	0	0	0	0	0	-
O=C(Nc1ccccc1N(C(=O)c1ccco1)S(=O)(=O)c1cccs1)c1ccco1	85	0	0	0	0	-
Cc1ccc(N2CCC3CC2c2cc(-c4ccc(C(F)(F)F)cc4)ccc23)cc1 (stereo not given)	-	-	0	0	-	-
CC(C)(C)c1ccc(S(=O)(=O)/C=C/C#N)cc1	0	-	-	-	-	-
OC(c1cccc(OCc2ccccc2)c1)c1nnc(-c2ccccc2)o1 (stereo not given)	111	0	0	0	0	106
CC(=O)C1=C(C)NC(SCC(=O)Nc2nc3ccccc3s2)=C(C#N)C1c1ccc(Cl)cc1 (stereo not given)	85	0	0	0	0	-
O=[N+]([O-])/C=C\c1ccc(N2CCCC2)c(F)c1	109	-	0	0	-	0
O=C(N/N=C/c1cccnc1)c1cc(-c2ccccc2Cl)nc2ccccc12	-	0	0	0	0	-
